Measurements reported in ChEMBL document CHEMBL1132369, “Synthesis of 1-(2-aminophenyl)isoquinolines and the biological activity of their cis-dichloro platinum(II) complexes” (J Med Chem, 1999).
pIC50: −log10 of the molar value.

Legend:
L1210 [1] = assay: Compound was evaluated for growth inhibition during 48 hours with L1210 murine leukemia cells; assay type: functional, cell-based, Mus musculus
How it was run: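 L1210 mouse leukemia cells grown in suspension in DMEM with 10% FCS, 2 mM glutamine, streptomycin and penicillin, at 37 °C in 5% CO2. Log-phase cells at 5 × 10^4 cells/mL were exposed to a range of concentrations for 48 h. Pt complexes came from DMSO stocks, pre-held 30 min at 40 °C, final DMSO 0.5%; ligand hydrochlorides were given in water. Cells were counted by haemocytometer, inhibition taken as % of untreated control, and IC50 interpolated from a log-linear plot. At least two independent duplicates were run.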

L1210 [2] = assay: Compound was evaluated for inhibition of DNA synthesis during 48 hours with L1210 murine leukemia cells; assay type: functional, cell-based, Mus musculus
How it was run: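 Log-phase L1210 cells, cultured and treated as in the growth assay (5 × 10^4 cells/mL, 48 h total exposure; Pt complexes from DMSO, final 0.5%). At 42 h, 0.5 μCi [6-3H]thymidine was added and incubation continued 6 h. Cells were harvested onto glass-fibre filters, washed twice with water, and counted by liquid scintillation. IC50 is for inhibition of thymidine incorporation.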

`COc1cc2c(cc1OC)C(c1ccccc1N)NCC2` (stereo not drawn) was tested, and the pIC50 (L1210 [1]; Mus musculus, L1210, 48 h) was 3.85 and the pIC50 (L1210 [2]; Mus musculus, L1210, 48 h) was 4.05.

For `COc1ccc(N)c(C2NCCc3cc(OC)c(OC)cc32)c1` (stereo not drawn), the pIC50 (L1210 [1]; Mus musculus, L1210, 48 h) was 4.01 and the pIC50 (L1210 [2]; Mus musculus, L1210, 48 h) was 4.00.

In the case of “[1-(2-Amino-5-methoxyphenyl)-6,7-dimethoxy-1,2,3,4-tetrahydroisoquinoline]dichloroplatinum (II)”, the pIC50 (L1210 [1]; l1210) was 6.02 and the pIC50 (L1210 [2]; l1210) was 5.85.

“[1-(2-Aminophenyl)-6,7-dimethoxyisoquinoline]dichloroplatinum (II)” was tested, and the pIC50 (L1210 [1]; l1210) was 5.01 and the pIC50 (L1210 [2]; l1210) was 4.70.
